The source of these data is ChEMBL document CHEMBL1255460, “Cyclotide interactions with the nematode external surface” (Antimicrob Agents Chemother, 2010).

Holding throughout (assay type): functional, organism-based
In test [1] the test system is Haemonchus contortus. Nature of the test: Antiparasitic activity against adult Haemonchus contortus assessed as [3H]inulin uptake at 1000 nM.
Test [2] relates to Haemonchus contortus. Description: Antiparasitic activity against adult Haemonchus contortus assessed as [3H]inulin uptake at 10 nM. The method in brief: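 Adult females taken from sheep abomasa 10 to 15 weeks postinfection, held in RPMI 1640-based medium (pH 6.8) at 37°C, in groups of 10. Ivermectin in DMSO given at 0.1 to 100 nM; DMSO-only controls at 0.2% final. [3H]inulin (4 μCi/ml final) added after 6 h. After a further 24 h, worms solubilized in 0.5 M KOH at 50°C overnight, neutralized, and radioactivity counted. Done in triplicate.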

For test [3], the system named is Haemonchus contortus. Description: Antiparasitic activity against adult Haemonchus contortus pharyngeal ligation model assessed as decrease [3H]inulin uptake at 10 nM.
Test [4] has as its system Haemonchus contortus. Description: Antiparasitic activity against adult Haemonchus contortus assessed as decrease in motility. The method in brief:
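Adult worms in groups of 10 in RPMI-based medium at 37°C, given ivermectin in DMSO at 0.1 to 100 nM, with 0.2% DMSO controls. Motility scored 30 h after start, using the O'Grady and Kotze system. Triplicate.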

Test [5] concerns Haemonchus contortus. Description: Antiparasitic activity against adult Haemonchus contortus assessed as reduction in FITC-dextran uptake at 10 nM after 24 hrs. Put shortly:
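Groups of about 10 adult worms held 6 h with or without 10 nM ivermectin. FITC-dextran (40 kDa, 5 mg/ml final) then added. After 24 h, worms washed in PBS, fixed in 10% formalin, and photographed under white and UV light as a measure of feeding.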

The source made the active and inactive calls. The calls are words filed in the database; no cut-off is given here.

With IVERMECTIN, the result in test [1] and in test [2] was inactive. Further, the result in test [3] and in test [5] was Active. In addition, the Activity result in test [4] was “Dose-dependent effect”.
